# Experimental data of several laboratories.
# Protocols differ between the studies behind these lines.
SMILES,organism,assay,system,setting,measurement,result
O=C(NC(=S)Nc1nccs1)c1cccs1,Leishmania tropica,"parasite growth, resazurin",,promastigote,IC50,1.53 µM
CC(=O)N1CCN(c2ccc(OCC3COC(Cn4ccnc4)(c4ccc(Cl)cc4Cl)O3)cc2)CC1 (stereo not shown),Saccharomyces cerevisiae,"microbial growth, well diffusion",ATCC9763,500 µg/mL,inhibition zone,20 mm
O=C(NC(=S)Nc1cccc(O)c1)c1ccco1,Leishmania tropica,"parasite growth, resazurin",,promastigote,IC50,0.68 µM
COc1ccc(Cc2[nH]/c(=N/C(=O)C34CC5CC(CC(C5)C3)C4)n(C)c2-c2ccc(OC(=O)C3CC3)c(OC)c2)cc1,Hepatitis B virus,"viral replication, inhibitor",HePAD38,,IC50,49.3 µM
O=C(O)c1cn(C2CC2)c2cc(N3CCNCC3)c(F)cc2c1=O,Shigella sonnei,microbial growth,ATCC25931,,MIC,0.88 µM
Cc1c(C(N)=O)c(N)n(N)c(=O)c1C#N,Saccharomyces cerevisiae,"microbial growth, well diffusion",ATCC9763,500 µg/mL,inhibition zone,11 mm
COc1ccc(Cc2[nH]/c(=N/C(=O)C34CC5CC(CC(C5)C3)C4)n(C)c2Cc2ccc(OC)c(OC)c2)cc1,Hepatitis B virus,"viral replication, inhibitor",HePAD38,,IC50,0.24 µM
O=C(NC(=S)Nc1ccccn1)c1cccs1,Leishmania tropica,"parasite growth, resazurin",,promastigote,IC50,0.79 µM
N#Cc1c(-c2ccc(Cl)cc2Cl)c(C(N)=O)c(N)n(N)c1=O,Saccharomyces cerevisiae,"microbial growth, well diffusion",ATCC9763,500 µg/mL,inhibition zone,10 mm
COc1ccc(Cc2[nH]/c(=N/C(=O)C34CC5CC(CC(C5)C3)C4)n(C)c2-c2ccc(OC(=O)c3ccc(C(F)(F)F)cc3)c(OC)c2)cc1,Hepatitis B virus,"viral replication, inhibitor",HePAD38,,IC50,5.22 µM
